# Experimental data pooled from the literature.
# Protocols differ between the studies behind these lines.
# Target: Sodium-dependent dopamine transporter (SLC6A3, Homo sapiens, UniProt Q01959)
Compound,test,test system,setting,inhibition [%]
CC(C)N1CCC[C@H]1CNC(=O)c1cn(C2CCCC2)c(=O)c2c1c1ccccc1n2C,"ligand displacement, radioligand",,10 µM,42
CN1CCN(c2ccnc(NCCc3ccccc3)n2)CC1,cell-free assay,,10 µM,98
Fc1ccc(C(OCCN2CCN(CCCc3ccccc3)CC2)c2ccc(F)cc2)cc1,"transporter uptake, inhibitor",HEK293,1 µM,98
Clc1ccc2c(C3CCN(CCc4c[nH]c5ccccc45)CC3)c[nH]c2c1,"ligand displacement, radioligand",,10 µM,96
COCc1c(-c2cc3cc(C)cc(OC)c3s2)c2c(N)ncnn2c1CN1CCNC(=O)C1,"ligand displacement, radioligand",,10 µM,35
CCCCCCCCCCCC(=O)OC[C@@H](COP(=O)(O)OCCNC(=O)c1ccc(Cn2c(=O)[nH]c3c(N)nc(OCCOC)nc32)cc1)OC(=O)CCCCCCCCCCC,"ligand displacement, radioligand",,10 µM,64
CCN(CC)CCCC[C@H](NC(=O)[C@H](CC(C)C)NC(=O)[C@H](C)NC(=O)[C@H](Cc1ccccc1)NC(=O)c1ccc(C(C)(C)C)cc1)C(=O)N[C@@H](CO)C(=O)OC,"ligand displacement, radioligand",,10 µM,7
Cc1cc2c(-c3ccco3)cnc(N[C@H]3CCN(C)C[C@@H]3C(=O)NC3CCCCC3)c2[nH]c1=O,cell-free assay,,10 µM,8.66
COc1ccc(S(=O)(=O)N2CCCCC2)cc1C,"ligand displacement, radioligand",,10 µM,< 30
CC(C)Cn1cnc2c(N)nc3ccccc3c21,"ligand displacement, radioligand",,10 µM,25
CN(CCN1CCC(OC(=O)Nc2ccccc2-c2ccccc2)CC1)C(=O)c1ccc(CN2CCC(C(N)=O)CC2)cc1,"ligand displacement, radioligand",,1 µM,-4
